From PubChem BioAssay
Sampled rows, rich in hits. Any-hit rate of the full collection: about 4.1%.
FID counter = counter-screen for HCV NS3 helicase inhibitors: DNA intercalator displacement | DNA fluorescent intercalator displacement, fluorescence | 290,000 tested, 0.17% active | inhibition, % at 7.9 µM; in the data active = inhibition above about 37%;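 also: 0% = vehicle and 100% = reference compound; higher means more ethidium bromide displaced from hairpin DNA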
MEKK2mut PB1 HTS = signal of MEK5 binding to mutant human MEKK2 PB1 domain; bead flow cytometry, Alexa488-MEK5 binding to MEKK2 mutant; 290,000 tested, 0.35% active; percent response, % at 10 µM; AID 1530; in the data active = percent response above about 24%, passing the limit was not always enough
MEKK2 WT-MEK5 = raises or lowers MEK5 binding to wildtype human MEKK2 PB1 domain. Q9Y2U5. bead flow cytometry, Alexa488-MEK5 binding to MEKK2 WT; actives lie on both sides. binding response (% of control), % at 10 µM. 290,000 tested, 1.1% active; in the data active = binding response below about 67% or above about 130%
MEKK3 PB1 HTS = modulators (inhibitors or enhancers) of MEK5 binding to human MEKK3 PB1 domain; Q99759; bead-based flow cytometry, Alexa488-MEK5 binding to MEKK3; actives lie on both sides; 0 = blocked by unlabeled MEK5, 100 = vehicle; 290,000 tested, 1.4% active; AID 1529; binding response (% of control), % at 10 µM;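 active = binding response more than 3 SD above or below the average of its plate-row segment, actives on both sides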;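 also: Alexa488 bead fluorescence after subtracting the streptavidin-only scavenger bead signal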
Target sequence (Q99759 whole entry, looked up, the tested form may be a part): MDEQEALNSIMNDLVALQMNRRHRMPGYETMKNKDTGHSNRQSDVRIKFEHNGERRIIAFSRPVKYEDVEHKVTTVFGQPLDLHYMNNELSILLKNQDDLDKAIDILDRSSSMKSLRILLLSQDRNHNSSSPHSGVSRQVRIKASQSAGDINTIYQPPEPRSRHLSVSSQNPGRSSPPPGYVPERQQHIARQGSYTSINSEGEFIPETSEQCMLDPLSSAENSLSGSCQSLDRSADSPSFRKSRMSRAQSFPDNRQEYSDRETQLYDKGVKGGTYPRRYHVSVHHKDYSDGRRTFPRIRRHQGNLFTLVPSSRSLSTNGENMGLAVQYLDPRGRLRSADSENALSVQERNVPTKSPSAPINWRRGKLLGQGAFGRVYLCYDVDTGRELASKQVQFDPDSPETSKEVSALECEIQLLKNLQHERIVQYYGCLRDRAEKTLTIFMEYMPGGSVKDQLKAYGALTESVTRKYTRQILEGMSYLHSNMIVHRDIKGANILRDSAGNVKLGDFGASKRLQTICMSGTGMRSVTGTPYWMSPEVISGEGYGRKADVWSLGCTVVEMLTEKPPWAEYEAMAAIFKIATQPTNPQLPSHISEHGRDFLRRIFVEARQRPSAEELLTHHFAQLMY
HCV NS3 hel inh = blocks Hepatitis C virus NS3 helicase unwinding | NS3 helicase DNA unwinding, Cy5 molecular beacon fluorescence | inhibition, % at 10.9 µM | 290,000 tested, 0.56% active;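 active = inhibition above the mean of all tested compounds plus 3 SD, set per campaign, cut at about 35% in these data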;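 also: 0% = DMSO wells and 100% = thioflavine S control wells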
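Test system: hepatitis C virus NS3 helicase domain fragment enzyme. Also added: annealed dual-labelled DNA beacon duplex, ATP-started. Timing: 60 min unwinding reaction at 25 °C after ATP addition. Technique: Cy5 fluorescence. Measure: % inhibition of unwinding.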
T cruzi repl = T. cruzi replication inhibition | AID 1885 | 300,000 tested, 1.4% active | T. cruzi beta-gal in NIH3T3, luminescence, 90 h | inhibition, % (concentration not given with the values);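 active = mean inhibition across valid replicates above about 55%, limit read from the data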;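 also: signal also drops with host cell toxicity which is not excluded here; 0% = plate median of DMSO wells and 100% = zero luminescence signal; higher percent means less beta-gal luminescence so fewer parasites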
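Material: NIH/3T3 host cells with β-galactosidase reporter T. cruzi; Input: 5,000 host fibroblasts per well; Medium: DMEM, 2% fetal bovine serum; Compound: 50 nL DMSO compound solution per well; Schedule: 3 h host attachment, then at least 90 h co-culture; Detection: luminescent β-galactosidase signal after 60 min lysis.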
MEKK2wt confirm = raises or lowers MEK5 binding to wildtype human MEKK2, retest; AID 1892; binding response (% of control), % at 10 µM; 5,900 tested, 2.4% active; bead flow cytometry, Alexa488-MEK5 binding to MEKK2 WT; actives lie on both sides; shares compounds with MEKK3 PB1 HTS; in the data active = binding response below about 16% or above about 210%; inactive = in between
MEKK2mut-MEK5 = signal of MEK5 binding to mutant human MEKK2, retest. AID 1893. shares compounds with MEKK3 PB1 HTS. percent response, % at 10 µM. 5,900 tested, 2% active. bead flow cytometry, Alexa488-MEK5 binding to MEKK2 mutant; in the data active = percent response mostly above about 71%, no sharp cut-off; inactive = mostly below about 38%;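 also: higher means compound restores mutant binding toward wildtype level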
MEKK3-MEK5 inh = confirmation of inhibitors of MEK5 binding to human MEKK3; shares compounds with MEKK3 PB1 HTS; bead flow cytometry, Alexa488-MEK5 binding to MEKK3; hits give low values; binding response (% of control), % at 10 µM; 5,900 tested, 1.8% active; AID 1894;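 active = binding response below 72% of control, or above a set upper limit, though filed actives all read lower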;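 also: 100% = DMSO only wells and 0% = binding blocked by excess unlabeled MEK5; lower values mean stronger disruption of MEK5 binding to MEKK3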
Numbers without * were called inactive; · = no result given; [ ] = remark or other dose.

SMILES | FID counter | MEKK2mut PB1 HTS | MEKK2 WT-MEK5 | MEKK3 PB1 HTS | HCV NS3 hel inh | T cruzi repl | MEKK2wt confirm | MEKK2mut-MEK5 | MEKK3-MEK5 inh
COc1cc(OC)cc(C(=O)N(CCCN2C(=O)c3cccc4cccc(c34)C2=O)c2cccc(OC)c2)c1 | -8 | 6 | 113 | 100 | -9 | 9 | · | · | ·
S=c1nc(Cc2ccccc2)[nH]c2ccccc12 | -5 | 0 | 101 | 101 | -4 | -21 | · | · | ·
Cc1cccc(NC(=S)NCCCN2CCOCC2)c1 | 2 | 1 | 112 | 138* | 3 | 9 | 101 | 3 | 104
O=C1c2cccc3c([N+](=O)[O-])ccc(c23)C(=O)N1CCc1ccccn1 | 0 | 12 | 109 | 108 | -5 | 29 | · | · | ·
Cc1ccc(NC(=O)COc2ccccc2CNC(C)(C)CC(C)(C)C)cc1 | 17 | 16 | 141* | 105 | -16 | 61* | 137 | 17 | 105
CN(C)CCCNc1nc(-c2ccc(Cl)cc2)nc2ccccc12 | 54* | 16 | 141* | 111 | -32 | 33 | 134 | 15 | 106
COc1cccc(CCc2nnc(N)s2)c1 | -1 | 1 | 97 | 100 | -6 | -10 | · | · | ·
Cc1ccc(CN(Cc2cc3cccc(C)c3[nH]c2=O)C(=O)N(C)C)cc1 | · | -4 | 97 | 102 | · | 5 | · | · | ·
COc1ccccc1NC(=O)CSc1nnc2ccc(-c3cccnc3)nn12 | -9 | 190* | 107 | 118 | 2 | 0 | 104 | 6 | 107
Oc1ccc(O)c(-c2cnns2)c1 | 3 | 0 | 105 | 132* | 1 | -17 | 111 | 6 | 107
CC(C)c1ccc(NC2CCCN(C(=O)c3ccsc3)C2)cc1 (stereo not drawn) | -35 | 3 | 103 | 101 | -2 | 12 | · | · | ·
O=S(=O)(NC1CCCC1)c1cc(F)ccc1F | -3 | 6 | 104 | 101 | 3 | -2 | · | · | ·
N#Cc1cccc(C#N)c1Oc1ccc(S(=O)(=O)Nc2ccc(Cl)cc2)cc1 | -3 | -5 | 94 | 100 | -26 | 30 | · | · | ·
CCc1ccc(/C=N/n2c(C)cc(C)c(C#N)c2=O)cc1 | -1 | -3 | 99 | 101 | 0 | 9 | · | · | ·
O=C(N/N=C\c1cn[nH]c1-c1ccc(Cl)cc1)c1cccs1 | -12 | -30 | 60*[inhibitor] | 71*[inhibitor] | -1 | 15 | 108 | 13 | 108
COc1cc(C(=O)OCC(=O)NC(=O)NC2CCCCC2)cc(Cl)c1OC | · | · | · | · | · | -5 | · | · | ·
Cc1cc(F)ccc1N1CCC(N2CCN(CCC(C)C)C(CCO)C2)CC1 (stereo not drawn) | 19 | -9 | 97 | 103 | 1 | 15 | · | · | ·
O=C(C1=C(Nc2ccccc2)c2ccccc2S(=O)(=O)N1)c1ccccc1 | -1 | -2 | 85 | 64*[inhibitor] | -1 | -3 | 95 | -7 | 103
COc1ccc(NC(=O)CN(C)C(C)C(=O)NC(=O)NC2CCCCC2)cc1 (stereo not drawn) | -13 | 3 | 94 | 92 | 3 | 5 | · | · | ·
CCCCCc1ccc(OCCCC[n+]2ccc(C)cc2)c(CCCCC)c1 | 37* | 16 | 186* | 106 | -24 | · | 177 | 40 | 110
Clc1ccc(-c2csc3ncnc(Cl)c23)cc1 | -1 | 0 | 104 | 130* | 2 | -30 | 104 | 8 | 104
COc1ccc(S(=O)(=O)N(C)C)cc1NC(=O)Cc1c[nH]c2ccccc12 | -19 | -42 | 101 | 109 | 17 | -11 | · | · | ·
COc1ccc(CCN2C(=O)C(Oc3ccccc3C)C2c2ccc3c(c2)OCO3)cc1 (stereo not drawn) | -7 | 1 | 109 | 156* | 1 | 44 | 93 | -10 | 98
O=[N+]([O-])c1ccccc1S(=O)(=O)Nc1ccn(Cc2c(F)cccc2Cl)n1 | -18 | 4 | 102 | 103 | 28 | -3 | · | · | ·
NC(=O)Cn1nc([N+](=O)[O-])nc1Oc1ccccc1F | 0 | 6 | 102 | 103 | 0 | 47 | · | · | ·
SMILES | FID counter | MEKK2mut PB1 HTS | MEKK2 WT-MEK5 | MEKK3 PB1 HTS | HCV NS3 hel inh | T cruzi repl | MEKK2wt confirm | MEKK2mut-MEK5 | MEKK3-MEK5 inh
CCc1ccccc1NC(=O)Nc1cccn(Cc2ccccc2F)c1=O | -22 | 0 | 97 | 99 | 10 | 14 | · | · | ·
O=c1oc2ccccc2nc1/C=C(O)/C=C\c1ccccc1 | -9 | -28 | 61*[inhibitor] | 82*[inhibitor] | 34 | -18 | 77 | -15 | 100
CC(=O)c1ccc(NS(=O)(=O)c2ccc(N)cc2)cc1 | 1 | 1 | 118 | 135* | -1 | 0 | 101 | 12 | 104
O=C(Nc1cccc(Cl)c1)Nc1cccc(Cl)c1 | 1 | 16 | 161* | 112 | 1 | 34 | 150 | 32 | 105
O=C(NCCc1c[nH]c2ccccc12)C(=O)NCC(c1ccco1)N1CCN(c2ccccc2)CC1 (stereo not drawn) | -2 | -1 | 104 | 100 | 9 | 4 | · | · | ·
CCCNCc1cc(Br)ccc1OCC(=O)NCCc1ccccc1 | 17 | -1 | 101 | 111 | -11 | 5 | · | · | ·
CN(C)c1ccc(/C=C/C(=O)c2ccc3c(c2)OCCO3)cc1[N+](=O)[O-] | 1 | -2 | 96 | 100 | 1 | 7 | · | · | ·
O=c1cc(-c2cccs2)oc2ccc(Cl)cc12 | -3 | -5 | 92 | 97 | 9 | 5 | · | · | ·
Cc1cc[n+](C(C)C(=O)c2ccc(-c3ccccc3)cc2)cc1 (stereo not drawn) | 10 | 29 | 152* | 106 | 24 | 73* | 101 | -2 | 97
COC(=O)c1ccc(CNC(=O)Cn2nnnc2CN(C)C(C)C)cc1 | -3 | 3 | 103 | 99 | 5 | -6 | · | · | ·
